Each block holds one molecule with its values, some of them ahead of it. Active and inactive are the calls of the source. No cut-off for these calls is given here.
What was measured:
Nociceptin receptor [1] = biological target: T1, Nociceptin receptor (Homo sapiens, UniProt P41146); assay: Displacement of [125I]Tyr14-NC/OFQ from ORL1 receptor
Nociceptin receptor [2] = biological target: T1, Nociceptin receptor; assay: Antagonist activity against ORL1 receptor by [S35]GTPgammaS binding; assay type: functional
[3] = Distribution coefficient, log D at pH 7.4 by shake flask method; assay type: physicochemical; settings: octanol/water
[4] = Metabolic stability in human liver microsomes assessed as parent compound remaining at 1 uM after 30 mins; assay type: ADME, Microsome; settings: read-out: Stability
[5] = Ratio of drug level in brain to plasma of mouse at 3 mg/kg, sc after 30 mins; assay type: ADME, organism-based; set-up: dose 3 mg/kg, route subcutaneous
Method in brief: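 Mice dosed subcutaneously at 3 mg/kg; brain and plasma sampled 30 min after dosing. Brain level measured as nmol/g tissue alongside plasma concentration; value is the brain-to-plasma (b/p) ratio of these two levels.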

[6] = biological target: Voltage-gated inwardly rectifying potassium channel KCNH2 (Homo sapiens, UniProt Q12809); assay: Displacement of [35S]MK499 from human ERG expressed in HEK293 cells
Sequence of Voltage-gated inwardly rectifying potassium channel KCNH2 (Q12809 whole entry): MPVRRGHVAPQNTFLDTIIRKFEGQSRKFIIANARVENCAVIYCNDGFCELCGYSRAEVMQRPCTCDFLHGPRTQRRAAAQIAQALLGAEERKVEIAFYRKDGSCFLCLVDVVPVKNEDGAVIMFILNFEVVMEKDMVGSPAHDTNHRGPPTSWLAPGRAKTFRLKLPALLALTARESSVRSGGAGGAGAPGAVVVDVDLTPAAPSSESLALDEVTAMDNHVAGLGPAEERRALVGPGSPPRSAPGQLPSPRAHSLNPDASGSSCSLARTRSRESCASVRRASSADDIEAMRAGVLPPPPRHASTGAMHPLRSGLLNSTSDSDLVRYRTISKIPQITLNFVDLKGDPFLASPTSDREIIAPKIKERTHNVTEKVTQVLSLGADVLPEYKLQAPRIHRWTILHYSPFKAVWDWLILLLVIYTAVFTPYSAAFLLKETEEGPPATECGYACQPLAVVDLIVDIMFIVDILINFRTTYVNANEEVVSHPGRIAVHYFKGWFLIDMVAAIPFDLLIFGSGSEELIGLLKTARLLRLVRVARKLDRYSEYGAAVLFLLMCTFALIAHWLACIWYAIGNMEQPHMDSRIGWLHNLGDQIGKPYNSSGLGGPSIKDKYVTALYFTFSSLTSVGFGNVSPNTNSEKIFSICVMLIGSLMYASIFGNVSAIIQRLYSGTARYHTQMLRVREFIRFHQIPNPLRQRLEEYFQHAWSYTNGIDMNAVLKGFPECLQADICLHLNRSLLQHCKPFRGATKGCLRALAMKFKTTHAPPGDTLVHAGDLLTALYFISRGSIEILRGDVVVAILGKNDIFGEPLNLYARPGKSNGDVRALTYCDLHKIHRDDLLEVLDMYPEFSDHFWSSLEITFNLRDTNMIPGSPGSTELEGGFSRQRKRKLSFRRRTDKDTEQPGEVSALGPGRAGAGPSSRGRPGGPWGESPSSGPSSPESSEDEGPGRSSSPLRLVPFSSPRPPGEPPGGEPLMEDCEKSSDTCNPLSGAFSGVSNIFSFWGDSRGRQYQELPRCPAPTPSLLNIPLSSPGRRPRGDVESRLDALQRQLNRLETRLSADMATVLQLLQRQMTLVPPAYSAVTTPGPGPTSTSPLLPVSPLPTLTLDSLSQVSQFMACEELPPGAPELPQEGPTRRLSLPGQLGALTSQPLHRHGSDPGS

Mu-type opioid receptor = Mu-type opioid receptor (Homo sapiens, UniProt P35372); assay: Displacement of [3H]diprenorphin from human mu opioid receptor expressed in CHO cells; assay type: cell-based
Sequence of Mu-type opioid receptor (P35372 whole entry): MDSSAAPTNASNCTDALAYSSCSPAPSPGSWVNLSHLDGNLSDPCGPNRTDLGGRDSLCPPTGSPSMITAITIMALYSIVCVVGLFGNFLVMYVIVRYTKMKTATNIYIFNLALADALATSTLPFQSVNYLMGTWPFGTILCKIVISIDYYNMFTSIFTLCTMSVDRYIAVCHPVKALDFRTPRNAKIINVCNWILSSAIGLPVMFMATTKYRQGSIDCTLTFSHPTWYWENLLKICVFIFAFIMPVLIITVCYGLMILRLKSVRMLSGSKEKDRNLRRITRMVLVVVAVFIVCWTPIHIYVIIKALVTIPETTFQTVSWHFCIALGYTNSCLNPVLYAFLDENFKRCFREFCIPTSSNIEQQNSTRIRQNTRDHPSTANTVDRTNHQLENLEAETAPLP
Method in brief: (§1)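 Radioligand displacement in CHO cells stably expressing cloned human opioid receptors: [3H]diprenorphin for mu and [3H]U69593 for kappa. IC50 values were reported.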

[7] = biological target: Kappa-type opioid receptor (Homo sapiens, UniProt P41145); assay: Displacement of [3H]U69593 from human kappa opioid receptor expressed in CHO cells; assay type: cell-based; method in brief: as §1
Sequence of Kappa-type opioid receptor (P41145 whole entry): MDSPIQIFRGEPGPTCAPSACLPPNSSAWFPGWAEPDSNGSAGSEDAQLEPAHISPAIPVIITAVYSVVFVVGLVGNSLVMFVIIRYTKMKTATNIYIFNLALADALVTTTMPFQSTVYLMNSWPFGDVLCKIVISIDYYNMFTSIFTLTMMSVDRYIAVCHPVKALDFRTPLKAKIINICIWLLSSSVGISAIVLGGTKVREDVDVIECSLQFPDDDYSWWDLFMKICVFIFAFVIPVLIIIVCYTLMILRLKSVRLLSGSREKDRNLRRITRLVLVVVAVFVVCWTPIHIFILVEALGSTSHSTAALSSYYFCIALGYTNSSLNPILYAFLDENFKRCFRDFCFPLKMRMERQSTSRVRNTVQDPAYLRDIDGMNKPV

[8] = Oral bioavailability in rat at 3 mg/kg; assay type: ADME, organism-based; settings: in vivo
[9] = Half life in rat at 3 mg/kg, po and 1 mg/kg, iv; assay type: ADME, organism-based; settings: in vivo
[10] = Clearance in rat at 3 mg/kg, po and 1 mg/kg, iv; assay type: ADME, organism-based; settings: in vivo
[11] = Oral bioavailability in dog at 3 mg/kg; assay type: ADME, organism-based, Canis lupus familiaris; settings: in vivo
[12] = Half life in dog at 3 mg/kg, po and 1 mg/kg, iv; assay type: ADME, organism-based, Canis lupus familiaris; settings: in vivo
[13] = Clearance in dog at 3 mg/kg, po and 1 mg/kg, iv; assay type: ADME, organism-based, Canis lupus familiaris; settings: in vivo
[14] = Oral bioavailability in monkey at 3 mg/kg; assay type: ADME, organism-based, Macaca mulatta; settings: rhesus monkey, in vivo
[15] = Half life in monkey at 3 mg/kg, po and 1 mg/kg, iv; assay type: ADME, organism-based, Macaca mulatta; settings: rhesus monkey, in vivo
[16] = Clearance in monkey at 3 mg/kg, po and 1 mg/kg, iv; assay type: ADME, organism-based, Macaca mulatta; settings: rhesus monkey, in vivo
[17] = Plasma concentration in mouse at 3 mg/kg, sc after 30 mins; assay type: ADME, organism-based; set-up: dose 3 mg/kg, route subcutaneous
Brain [18] = assay: Drug level in mouse brain at 3 mg/kg, sc after 30 mins; assay type: ADME, organism-based; set-up: dose 3 mg/kg, route subcutaneous; settings: in vivo, 0.5 h
[19] = Inhibition of adrenergic alpha1 receptor at 10 uM
[20] = biological target: T2, Alpha-1D adrenergic receptor (Homo sapiens) (UniProt P25100); assay: Inhibition of adrenergic Alpha-1D receptor at 10 uM
T2 sequence (whole entry): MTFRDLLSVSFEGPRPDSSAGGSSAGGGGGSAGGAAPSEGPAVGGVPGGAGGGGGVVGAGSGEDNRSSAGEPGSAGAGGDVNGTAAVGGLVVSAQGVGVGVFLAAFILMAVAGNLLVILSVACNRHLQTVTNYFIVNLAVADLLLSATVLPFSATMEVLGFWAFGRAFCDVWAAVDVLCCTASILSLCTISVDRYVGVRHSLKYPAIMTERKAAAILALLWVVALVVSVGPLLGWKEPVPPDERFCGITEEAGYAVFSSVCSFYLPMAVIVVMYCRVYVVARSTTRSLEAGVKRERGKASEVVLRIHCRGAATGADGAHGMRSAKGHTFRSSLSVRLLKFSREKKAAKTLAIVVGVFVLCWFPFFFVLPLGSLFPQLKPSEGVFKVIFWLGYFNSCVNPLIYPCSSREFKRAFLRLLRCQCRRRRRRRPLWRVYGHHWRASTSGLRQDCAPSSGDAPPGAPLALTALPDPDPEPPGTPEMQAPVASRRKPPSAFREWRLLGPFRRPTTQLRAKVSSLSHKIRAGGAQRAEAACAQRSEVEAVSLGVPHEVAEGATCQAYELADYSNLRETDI

[21] = biological target: Cannabinoid receptor 2 (Homo sapiens) (UniProt P34972); assay: Inhibition of CB2 receptor at 10 uM
Sequence of Cannabinoid receptor 2 (Homo sapiens) (P34972 whole entry): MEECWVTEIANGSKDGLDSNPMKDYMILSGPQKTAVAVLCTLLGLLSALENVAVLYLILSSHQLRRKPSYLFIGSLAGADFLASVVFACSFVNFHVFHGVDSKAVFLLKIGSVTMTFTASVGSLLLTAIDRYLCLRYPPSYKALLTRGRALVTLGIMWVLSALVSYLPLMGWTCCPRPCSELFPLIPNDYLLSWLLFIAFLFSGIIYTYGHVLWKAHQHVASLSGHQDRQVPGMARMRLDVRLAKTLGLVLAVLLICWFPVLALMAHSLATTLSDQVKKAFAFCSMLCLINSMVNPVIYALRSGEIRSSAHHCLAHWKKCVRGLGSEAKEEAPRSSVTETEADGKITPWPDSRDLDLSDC

[22] = biological target: Histamine H3 receptor (Homo sapiens) (UniProt Q9Y5N1); assay: Inhibition of histamine H3 receptor at 10 uM
Sequence of Histamine H3 receptor (Homo sapiens) (Q9Y5N1 whole entry): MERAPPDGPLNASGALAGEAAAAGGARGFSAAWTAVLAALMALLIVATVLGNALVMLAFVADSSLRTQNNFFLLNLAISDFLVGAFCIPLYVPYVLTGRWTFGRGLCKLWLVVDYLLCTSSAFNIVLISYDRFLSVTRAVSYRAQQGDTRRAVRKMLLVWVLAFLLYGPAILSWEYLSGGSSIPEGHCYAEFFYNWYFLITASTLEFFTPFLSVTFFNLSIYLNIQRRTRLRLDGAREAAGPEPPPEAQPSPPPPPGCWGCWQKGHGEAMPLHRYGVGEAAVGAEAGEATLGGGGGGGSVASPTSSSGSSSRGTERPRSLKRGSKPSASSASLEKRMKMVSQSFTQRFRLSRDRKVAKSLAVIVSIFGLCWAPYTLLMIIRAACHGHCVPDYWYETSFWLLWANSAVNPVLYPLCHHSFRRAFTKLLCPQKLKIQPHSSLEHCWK

[23] = biological target: T3, High affinity choline transporter 1 (Homo sapiens) (UniProt Q9GZV3); assay: Inhibition of choline transporter at 10 uM
T3 sequence (whole entry): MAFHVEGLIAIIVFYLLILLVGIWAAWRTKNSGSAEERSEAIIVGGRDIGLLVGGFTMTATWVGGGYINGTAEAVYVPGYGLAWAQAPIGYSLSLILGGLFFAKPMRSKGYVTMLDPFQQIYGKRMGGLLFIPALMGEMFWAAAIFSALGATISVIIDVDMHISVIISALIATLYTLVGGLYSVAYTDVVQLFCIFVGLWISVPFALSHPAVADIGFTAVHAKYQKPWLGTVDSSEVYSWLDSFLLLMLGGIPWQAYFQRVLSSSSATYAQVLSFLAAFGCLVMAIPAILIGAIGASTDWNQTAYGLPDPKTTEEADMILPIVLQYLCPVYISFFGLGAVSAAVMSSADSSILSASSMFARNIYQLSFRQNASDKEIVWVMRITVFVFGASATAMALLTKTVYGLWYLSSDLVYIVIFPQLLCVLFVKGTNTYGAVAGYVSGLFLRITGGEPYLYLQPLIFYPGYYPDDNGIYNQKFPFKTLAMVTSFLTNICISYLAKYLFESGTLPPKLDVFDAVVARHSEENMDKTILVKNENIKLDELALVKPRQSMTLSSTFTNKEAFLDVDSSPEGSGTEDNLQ

[24] = Cmax in dog at 10 mg/kg, iv; assay type: ADME, organism-based, Canis lupus familiaris; set-up: dose 10 mg/kg, route intravenous; settings: in vivo
Canis familiaris = assay: Toxic effect in anesthetized dog assessed as incidence of cardiovascular events at 10 mg/kg, iv; assay type: toxicity, organism-based, Canis lupus familiaris; set-up: dose 10 mg/kg, route intravenous; settings: in vivo
Rattus norvegicus = assay: Antihyperalgesic activity in rat assessed as inhibition of carrageenan-induced hyperalgesia at 30 mg/kg, sc after 1 hr; assay type: functional, organism-based; set-up: dose 30 mg/kg
Method in brief: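 Rats received carrageenin (0.15 ml, 3%) by intraplantar injection 3 h before testing. Compound was given sc, and testing followed 1 h later. Responses to a noxious mechanical stimulus were scored, with significance set at P < 0.05.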

[25] = biological target: Delta-type opioid receptor (Homo sapiens, UniProt P41143); assay: Displacement of [3H]naltrindole from human delta opioid receptor expressed in CHO cells
Sequence of Delta-type opioid receptor (P41143 whole entry): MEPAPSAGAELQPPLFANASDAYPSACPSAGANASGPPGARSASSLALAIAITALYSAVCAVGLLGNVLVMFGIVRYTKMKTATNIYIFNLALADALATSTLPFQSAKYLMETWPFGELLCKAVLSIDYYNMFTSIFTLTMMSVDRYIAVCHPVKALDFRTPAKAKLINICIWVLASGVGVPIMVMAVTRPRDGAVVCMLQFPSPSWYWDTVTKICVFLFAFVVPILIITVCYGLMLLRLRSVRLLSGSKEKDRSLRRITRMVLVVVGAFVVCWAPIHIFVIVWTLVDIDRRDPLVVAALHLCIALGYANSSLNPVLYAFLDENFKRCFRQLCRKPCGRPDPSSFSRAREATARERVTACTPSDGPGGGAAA

[26] = Drug level in mouse plasma at 30 mg/kg, po after 1 hr; assay type: ADME, organism-based; set-up: dose 30 mg/kg, route oral
Brain [27] = assay: Drug level in mouse brain at 30 mg/kg, po after 1 hr; assay type: ADME, organism-based; set-up: dose 30 mg/kg, route oral; settings: in vivo
[28] = Ratio of drug level in mouse brain to plasma at 30 mg/kg, po after 1 hr; assay type: ADME, organism-based; set-up: dose 30 mg/kg, route oral

T1 sequence (P41146 whole entry): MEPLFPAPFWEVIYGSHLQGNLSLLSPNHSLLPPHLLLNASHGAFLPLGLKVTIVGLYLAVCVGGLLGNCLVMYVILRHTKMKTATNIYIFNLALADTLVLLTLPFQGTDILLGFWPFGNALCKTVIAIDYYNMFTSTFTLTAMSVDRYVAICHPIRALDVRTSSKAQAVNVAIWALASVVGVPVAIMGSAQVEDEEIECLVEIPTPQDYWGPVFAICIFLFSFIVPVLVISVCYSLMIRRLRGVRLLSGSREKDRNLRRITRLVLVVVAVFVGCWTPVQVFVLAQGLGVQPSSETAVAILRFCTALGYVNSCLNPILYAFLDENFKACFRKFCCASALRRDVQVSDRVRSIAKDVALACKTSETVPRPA

IC50 (Nociceptin receptor [1]): 0.8 nM
IC50 (Nociceptin receptor [2]): 2.4 nM
logD [3]: 3.6
remaining at 0.5 h, 1 µM [4]: 57%
SMILES: CCN1CCN(c2cc3[nH]c(C(=O)[C@]4(CC)CC[C@@](C)(O)CC4)nc3cc2Cl)CC1

Kp at 0.5 h [5]: 2.02
IC50 (Nociceptin receptor [2]): 1.3 nM
logD [3]: 3.1
remaining at 0.5 h, 1 µM [4]: 82%
IC50 (Mu-type opioid receptor): > 10000 nM
IC50 [7]: 1400 nM
bioavailability [8]: 15%
half-life [9]: 0.62 h
clearance [10]: 77 mL/min/kg
bioavailability [11]: 38%
half-life [12]: 3.5 h
clearance [13]: 34 mL/min/kg
bioavailability [14]: 8%
half-life [15]: 4 h
clearance [16]: 22 mL/min/kg
concentration at 0.5 h [17]: 1.08 µM
Drug uptake (Brain [18]): 2.21 nmol/g
inhibition [19]: 72%
inhibition [20]: 74%
inhibition [21]: 73%
inhibition [22]: 50%
inhibition [23]: 62%
Cmax [24]: 10.7 µM
IC50 [25]: > 10000 nM
SMILES: CCN1CCN(c2cc3[nH]c(C(=O)[C@]4(C)CC[C@@](C)(O)CC4)nc3cc2Cl)CC1
IC50 [6]: 20000 nM
Activity (Canis familiaris): Non-toxic
Activity (Rattus norvegicus): Active

IC50 (Nociceptin receptor [1]): 2 nM
IC50 (Nociceptin receptor [2]): 5.3 nM
logD [3]: 3.1
remaining at 0.5 h, 1 µM [4]: 71%
SMILES: CCN1CCN(c2cc3[nH]c(C(=O)[C@]4(C)CC[C@@H](NC(=O)OC)CC4)nc3cc2C)CC1
IC50 [6]: 3000 nM

concentration at 1 h [26]: 4.56 µM
Drug uptake (Brain [27]): 0.38 nmol/g
Kp at 1 h [28]: 0.09
SMILES: CCN1CCN(c2cc3[nH]c(S[C@]4(C)CC[C@@H](N(C)C(C)=O)CC4)nc3cc2Cl)CC1

IC50 (Nociceptin receptor [1]): 5.7 nM
IC50 (Nociceptin receptor [2]): 7.5 nM
logD [3]: 3.7
remaining at 0.5 h, 1 µM [4]: 74%
SMILES: CCN1CCN(c2cc3[nH]c(C(=O)[C@]4(C)CC[C@@H](NC(=O)OC)CC4)nc3cc2Cl)CC1
IC50 [6]: 4900 nM

concentration at 1 h [26]: 22.2 µM
Drug uptake (Brain [27]): 1.11 nmol/g
Kp at 1 h [28]: 0.05
SMILES: CCN1CCN(c2cc3[nH]c(S[C@]4(C)CC[C@@H](NC(=O)OC)CC4)nc3cc2Cl)CC1

IC50 (Nociceptin receptor [1]): 27 nM
SMILES: CCN1CCN(c2cc3[nH]c(C(=O)[C@]4(C)CC[C@](C)(O)CC4)nc3cc2Cl)CC1
IC50 [6]: 3100 nM

IC50 (Nociceptin receptor [1]): 9.9 nM
IC50 (Nociceptin receptor [2]): 38 nM
logD [3]: 3
SMILES: CCN1CCN(c2cc3[nH]c(C(=O)C4(C)CCC(=O)CC4)nc3cc2Cl)CC1
IC50 [6]: 8500 nM
